Experimental data collected from several papers.
Target: cGMP-dependent protein kinase 1 (PRKG1, Homo sapiens, UniProt Q13976)
One construct used (Q13976 1-671): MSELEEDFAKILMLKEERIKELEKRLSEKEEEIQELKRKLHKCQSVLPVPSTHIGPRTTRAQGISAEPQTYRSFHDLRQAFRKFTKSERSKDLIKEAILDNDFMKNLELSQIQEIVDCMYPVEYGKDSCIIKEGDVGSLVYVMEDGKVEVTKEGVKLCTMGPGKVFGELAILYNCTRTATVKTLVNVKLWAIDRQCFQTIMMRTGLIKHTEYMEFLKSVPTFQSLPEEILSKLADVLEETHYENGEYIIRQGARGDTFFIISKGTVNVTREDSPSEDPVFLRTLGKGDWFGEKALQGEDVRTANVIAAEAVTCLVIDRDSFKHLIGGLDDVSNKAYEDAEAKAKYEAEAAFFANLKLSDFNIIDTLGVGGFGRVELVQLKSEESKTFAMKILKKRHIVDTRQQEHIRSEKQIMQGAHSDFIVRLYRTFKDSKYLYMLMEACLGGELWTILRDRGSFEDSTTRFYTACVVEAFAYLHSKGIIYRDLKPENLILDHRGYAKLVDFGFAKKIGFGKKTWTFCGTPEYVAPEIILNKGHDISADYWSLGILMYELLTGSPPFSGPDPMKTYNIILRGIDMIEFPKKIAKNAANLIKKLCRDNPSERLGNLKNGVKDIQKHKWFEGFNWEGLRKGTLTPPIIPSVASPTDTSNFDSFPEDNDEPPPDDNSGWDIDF

`CN(CCCC(F)(F)F)c1nccc(-c2cnn3ncccc23)n1` has a remaining binding of 100% (binding; 1 µM).
`Nc1ncc2c(n1)-c1c([nH]c3ccc(C#CC4CC4)cc13)CCCC2` has a remaining binding of 86% (binding; competition with immobilised ligand; 1 µM).
With `N[C@H]1CCN(c2nccc(-c3cnn4ncccc34)n2)C1` the remaining binding was 89% (binding; 1 µM).
The remaining binding of `O=C(N[C@H]1CCCCC/C=C\C2C[C@@]2(C(=O)O)NC(=O)[C@@H]2C[C@@H](Oc3ccncc3)CN2C1=O)OC1CCCC1` (stereo partly drawn) is reported as 100% (binding; competition with immobilised ligand; 1 µM).
With `c1cncc(-c2cccc(Nc3nccc(NC4CCCCC4)n3)c2)c1` the remaining binding was 100% (binding; competition with immobilised ligand; 10 µM).
For `CS(=O)(=O)NCC[C@H](NC(=O)c1cncc2c1cnn2-c1ccc(F)cc1)c1ccnc(S(C)(=O)=O)c1`, the remaining binding was 96% (cell-free assay; competition with immobilised ligand; 1 µM).
`COc1ccnn2ncc(-c3ccnc(N(C)C)n3)c12` has a remaining binding of 100% (binding; 1 µM).
The remaining binding of `CCCOc1ccc([C@H]2[C@H](C(=O)O)[C@@H](c3ccc4c(c3)OCO4)CN2CC(=O)Nc2c(CC)cccc2CC)cc1` is reported as 88% (cell-free assay; competition with immobilised ligand; 1 µM).
For `O=C(NCC1CCOCC1)c1n[nH]cc1NC(=O)c1c(F)cccc1F`, the remaining binding was 100% (binding; competition with immobilised ligand; 1 µM).
`C=CC(=O)N1CCC(C(=O)NCC(=O)N2CCN(c3nc(-c4cnc(N)nc4C(F)F)nc(N4CCOCC4)n3)CC2)CC1` gave a remaining binding of 87% (binding; competition with immobilised ligand; 1 µM).
The remaining binding of `C[C@H]1CCN(c2nccc(-c3cnn4ncccc34)n2)C1` is reported as 98% (binding; 1 µM).
`O=C(NCCCN1CCOCC1)c1ccc(Nc2ncc(Cl)c(-c3ccc(Cl)s3)n2)cc1` has a remaining binding of 100% (binding; competition with immobilised ligand; 1 µM).
For `C[C@@H](c1ccc(-n2cnc3c(N)ncnc32)cc1)N1CCc2nn(C)c(Cc3ccccc3)c2C1=O`, the remaining binding was 82% (binding; competition with immobilised ligand; 0.1 µM).
For `Cc1cnn2ncc(-c3ccnc(N(C)C)n3)c2c1`, the remaining binding was 99% (binding; 1 µM).
`CCOC(=O)c1cc2cc(-c3cc(C(=O)NCc4ccc(C(=O)O)cc4)nn3C)ccc2[nH]1` has a remaining binding of 91% (cell-free assay; competition with immobilised ligand; 0.1 µM).
With `c1cnn2ncc(-c3ccnc(N4CCC45COC5)n3)c2c1` the remaining binding was 89% (binding; 1 µM).
`O=C(NCCCN1CCOCC1)c1ccc(Nc2nccc(-c3cc4ccccc4s3)n2)cc1` gave a remaining binding of 99% (binding; competition with immobilised ligand; 1 µM).
For `FC(F)(F)c1ccc2c(c1)nc(-c1cccnc1)n2C1CC1`, the remaining binding was 87% (cell-free assay; competition with immobilised ligand; 1 µM).
For `O=C(c1ccc(Nc2ncc(Cl)c(-c3cc4ccccc4s3)n2)cc1)N1CCC(N2CCCC2)CC1`, the remaining binding was 100% (binding; competition with immobilised ligand; 1 µM).
The remaining binding of `C[C@@]1(Cc2ccc(C#N)cc2)C(=O)N(c2cc(Cl)cc(Cl)c2)c2ncc(C(=O)NC3(c4nc(C5CCC5)no4)CC3)n21` is reported as 100% (cell-free assay; competition with immobilised ligand; 1 µM).
For `CNC(=O)[C@@H]1CC[C@@H](n2c(-c3ccc4cnccc4c3)nc3ccc(C(=O)NCc4cccc(C(N)=O)c4)cc32)C1`, the remaining binding was 98% (binding; competition with immobilised ligand; 1 µM).
